In ChEMBL document CHEMBL1137816, “New polyhydroxylated pyrrolidine, piperidine, and pyrrolizidine alkaloids from Scilla sibirica” (J Nat Prod, 2002):
Active and inactive are the calls of the source. The calls are words filed in the database; no cut-off is given here.

What was measured:
[1] = target: Oligo-1,6-glucosidase IMA1 (Saccharomyces cerevisiae S288c) (UniProt P53051); test: Inhibition of yeast alpha-glucosidase assessed as p-nitrophenol release at 1000 uM after 30 mins measured spectrometrically at 400 nm
[2] = Inhibition of Penicillium decumbens alpha-L-rhamnosidase assessed as p-nitrophenol release after 30 mins by spectrophotometry
In short: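 Penicillium decumbens enzyme assayed at pH 4.5 with the appropriate p-nitrophenyl glycoside. Substrate, diluted enzyme and inhibitor were incubated 30 min at 37 °C, then stopped with 400 mM Na2CO3. Released p-nitrophenol was read at 400 nm.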

[3] = target: T1, Beta-mannosidase (Rattus norvegicus) (UniProt Q4FZV0); test: Inhibition of rat epididymis beta-mannosidase assessed as p-nitrophenol release at 1000 uM after 30 mins by spectrophotometry
T1 sequence (whole entry): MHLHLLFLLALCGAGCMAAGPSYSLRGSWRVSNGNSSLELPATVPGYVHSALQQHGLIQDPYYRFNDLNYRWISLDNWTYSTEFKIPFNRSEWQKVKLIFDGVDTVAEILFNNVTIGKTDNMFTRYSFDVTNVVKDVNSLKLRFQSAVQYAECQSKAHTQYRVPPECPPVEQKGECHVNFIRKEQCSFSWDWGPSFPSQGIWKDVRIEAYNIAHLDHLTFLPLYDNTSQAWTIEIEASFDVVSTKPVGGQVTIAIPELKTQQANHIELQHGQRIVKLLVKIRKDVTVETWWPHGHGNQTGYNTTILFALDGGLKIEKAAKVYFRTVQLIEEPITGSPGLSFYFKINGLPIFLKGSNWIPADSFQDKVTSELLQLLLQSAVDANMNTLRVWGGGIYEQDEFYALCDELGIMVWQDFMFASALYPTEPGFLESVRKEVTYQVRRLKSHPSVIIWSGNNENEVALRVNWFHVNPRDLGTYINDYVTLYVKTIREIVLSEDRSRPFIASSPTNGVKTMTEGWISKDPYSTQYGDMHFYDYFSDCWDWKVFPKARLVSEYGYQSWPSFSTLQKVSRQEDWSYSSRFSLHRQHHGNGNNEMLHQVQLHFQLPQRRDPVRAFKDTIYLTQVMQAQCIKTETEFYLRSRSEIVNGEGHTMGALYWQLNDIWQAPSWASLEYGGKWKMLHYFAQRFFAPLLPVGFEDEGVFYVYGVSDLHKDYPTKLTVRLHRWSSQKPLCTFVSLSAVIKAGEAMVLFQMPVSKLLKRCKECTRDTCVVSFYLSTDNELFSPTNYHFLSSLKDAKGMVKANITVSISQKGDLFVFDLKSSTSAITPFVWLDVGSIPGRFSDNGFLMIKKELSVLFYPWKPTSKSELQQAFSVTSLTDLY
In short: (§1)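 p-Nitrophenyl glycoside substrates: Penicillium decumbens α-L-rhamnosidase at pH 4.5, bovine epididymis α-L-fucosidase at pH 5.5, bovine liver β-galactosidase at pH 6.8. β-Mannosidase came from rat epididymal fluid purified from epididymis, with p-nitrophenyl-β-D-mannoside at pH 5.2. Enzyme, substrate and inhibitor were incubated 30 min at 37 °C. The reaction was stopped with 400 mM Na2CO3, and p-nitrophenol was read at 400 nm.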

Beta-galactosidase = target: T2, Beta-galactosidase (Bos taurus, UniProt Q58D55); test: Inhibition of bovine liver beta-galactosidase assessed as p-nitrophenol release after 30 mins by spectrophotometry
T2 sequence (Q58D55 whole entry): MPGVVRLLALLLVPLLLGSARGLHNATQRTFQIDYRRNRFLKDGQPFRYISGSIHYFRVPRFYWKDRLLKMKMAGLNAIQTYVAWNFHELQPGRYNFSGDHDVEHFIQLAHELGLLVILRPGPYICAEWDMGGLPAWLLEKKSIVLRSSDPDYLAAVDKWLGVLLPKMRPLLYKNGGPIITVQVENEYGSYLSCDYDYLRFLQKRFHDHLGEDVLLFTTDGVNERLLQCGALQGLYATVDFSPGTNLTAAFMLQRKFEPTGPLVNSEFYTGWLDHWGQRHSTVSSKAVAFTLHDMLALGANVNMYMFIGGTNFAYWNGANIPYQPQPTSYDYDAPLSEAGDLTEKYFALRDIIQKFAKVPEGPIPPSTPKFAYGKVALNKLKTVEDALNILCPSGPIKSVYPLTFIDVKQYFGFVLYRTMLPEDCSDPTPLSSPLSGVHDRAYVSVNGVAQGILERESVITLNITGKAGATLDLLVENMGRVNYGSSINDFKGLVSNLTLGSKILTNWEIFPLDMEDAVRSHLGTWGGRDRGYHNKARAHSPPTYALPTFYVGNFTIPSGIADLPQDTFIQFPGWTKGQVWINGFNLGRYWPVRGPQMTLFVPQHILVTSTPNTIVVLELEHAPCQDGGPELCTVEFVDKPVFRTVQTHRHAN
In short: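 Bovine liver enzyme at pH 6.8 with the appropriate p-nitrophenyl glycoside. Incubated with inhibitor 30 min at 37 °C, quenched with 400 mM Na2CO3, and released p-nitrophenol read at 400 nm.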

[4] = target: T3, Tissue alpha-L-fucosidase (Bos taurus) (UniProt Q2KIM0); test: Inhibition of bovine epididymis alpha-L-fucosidase assessed as p-nitrophenol release at 1000 uM after 30 mins by spectrophotometry
T3 sequence (whole entry): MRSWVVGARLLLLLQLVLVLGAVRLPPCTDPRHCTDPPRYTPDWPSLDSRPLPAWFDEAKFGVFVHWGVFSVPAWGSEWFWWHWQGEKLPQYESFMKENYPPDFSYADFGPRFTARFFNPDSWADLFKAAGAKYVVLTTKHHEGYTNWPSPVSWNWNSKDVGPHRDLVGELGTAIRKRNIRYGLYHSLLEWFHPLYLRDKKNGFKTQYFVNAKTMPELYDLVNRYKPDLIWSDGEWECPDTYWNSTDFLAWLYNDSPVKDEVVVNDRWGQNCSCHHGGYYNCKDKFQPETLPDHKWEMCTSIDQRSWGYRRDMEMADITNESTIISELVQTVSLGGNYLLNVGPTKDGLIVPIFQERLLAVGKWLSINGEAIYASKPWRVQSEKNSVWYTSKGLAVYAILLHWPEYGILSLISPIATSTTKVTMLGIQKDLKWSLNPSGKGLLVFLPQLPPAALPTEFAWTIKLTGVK
In short: as §1

[5] = Inhibition of rice alpha-glucosidase assessed as D-glucose release after 10 mins by Glucose B-test; parameters: species or system Oryza sativa
In short: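 Rice enzyme with maltose as substrate at the enzyme's optimum pH. Incubation with inhibitor ran 10 min at 37 °C. Released D-glucose determined colorimetrically with a glucose test kit.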

[6] = target: Lysosomal alpha-glucosidase (Rattus norvegicus, UniProt Q6P7A9); test: Inhibition of rat liver lysosome alpha-glucosidase assessed as p-nitrophenol release after 30 mins measured spectrometrically at 400 nm
[7] = target: Lysosomal alpha-glucosidase (Rattus norvegicus) (UniProt Q6P7A9); test: Inhibition of rat intestinal maltase assessed as D-glucose release at 1000 uM after 30 mins by Glucose B-test
In short: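 Brush border membranes from rat small intestine served as the enzyme source, with maltose substrate at pH 5.8. Incubation with inhibitor was 30 min at 37 °C. Released D-glucose was measured colorimetrically by Glucose B-test.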

[8] = target: T4, Tissue alpha-L-fucosidase (Bos taurus, UniProt Q2KIM0); test: Inhibition of bovine epididymis alpha-L-fucosidase assessed as p-nitrophenol release after 30 mins by spectrophotometry
T4 sequence (Q2KIM0 whole entry): T3 sequence (whole entry)
In short: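 Enzyme from bovine epididymis, run at pH 5.5 with the appropriate p-nitrophenyl glycoside substrate. Enzyme, substrate and inhibitor incubated together 30 min at 37 °C. Reaction stopped by adding 400 mM Na2CO3; p-nitrophenol measured spectrometrically at 400 nm.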

[9] = target: Lysosomal alpha-glucosidase (Rattus norvegicus) (UniProt Q6P7A9); test: Inhibition of rat liver lysosome alpha-glucosidase assessed as D-glucose release at 1000 uM after 30 mins by Glucose B-test
Oryza sativa = test: Inhibition of rice alpha-glucosidase assessed as D-glucose release at 1000 uM after 10 mins by Glucose B-test
In short: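 Rice α-glucosidase was assayed with maltose as substrate at the enzyme's optimum pH. Incubation with inhibitor was 10 min at 37 °C. Released D-glucose was determined colorimetrically by Glucose B-test.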

[10] = Inhibition of rat intestinal amyloglucosidase
[11] = target: Oligo-1,6-glucosidase IMA1 (Saccharomyces cerevisiae S288c) (UniProt P53051); test: Inhibition of yeast alpha-glucosidase assessed as D-glucose release at 1000 uM after 30 mins by Glucose B-test
[12] = target: T5, Beta-galactosidase (Bos taurus) (UniProt Q58D55); test: Inhibition of bovine liver beta-galactosidase assessed as p-nitrophenol release at 1000 uM after 30 mins by spectrophotometry
T5 sequence (whole entry): T2 sequence (Q58D55 whole entry)
In short: as §1

Penicillium decumbens = test: Inhibition of Penicillium decumbens alpha-L-rhamnosidase assessed as p-nitrophenol release at 1000 uM by spectrophotometry
In short: as §1

[13] = target: Lactase/phlorizin hydrolase (Rattus norvegicus, UniProt Q02401); test: Inhibition of rat intestinal lactase assessed as p-nitrophenol release after 30 mins by spectrophotometry
Chain of Lactase/phlorizin hydrolase (Q02401 868-1928 limits assumed): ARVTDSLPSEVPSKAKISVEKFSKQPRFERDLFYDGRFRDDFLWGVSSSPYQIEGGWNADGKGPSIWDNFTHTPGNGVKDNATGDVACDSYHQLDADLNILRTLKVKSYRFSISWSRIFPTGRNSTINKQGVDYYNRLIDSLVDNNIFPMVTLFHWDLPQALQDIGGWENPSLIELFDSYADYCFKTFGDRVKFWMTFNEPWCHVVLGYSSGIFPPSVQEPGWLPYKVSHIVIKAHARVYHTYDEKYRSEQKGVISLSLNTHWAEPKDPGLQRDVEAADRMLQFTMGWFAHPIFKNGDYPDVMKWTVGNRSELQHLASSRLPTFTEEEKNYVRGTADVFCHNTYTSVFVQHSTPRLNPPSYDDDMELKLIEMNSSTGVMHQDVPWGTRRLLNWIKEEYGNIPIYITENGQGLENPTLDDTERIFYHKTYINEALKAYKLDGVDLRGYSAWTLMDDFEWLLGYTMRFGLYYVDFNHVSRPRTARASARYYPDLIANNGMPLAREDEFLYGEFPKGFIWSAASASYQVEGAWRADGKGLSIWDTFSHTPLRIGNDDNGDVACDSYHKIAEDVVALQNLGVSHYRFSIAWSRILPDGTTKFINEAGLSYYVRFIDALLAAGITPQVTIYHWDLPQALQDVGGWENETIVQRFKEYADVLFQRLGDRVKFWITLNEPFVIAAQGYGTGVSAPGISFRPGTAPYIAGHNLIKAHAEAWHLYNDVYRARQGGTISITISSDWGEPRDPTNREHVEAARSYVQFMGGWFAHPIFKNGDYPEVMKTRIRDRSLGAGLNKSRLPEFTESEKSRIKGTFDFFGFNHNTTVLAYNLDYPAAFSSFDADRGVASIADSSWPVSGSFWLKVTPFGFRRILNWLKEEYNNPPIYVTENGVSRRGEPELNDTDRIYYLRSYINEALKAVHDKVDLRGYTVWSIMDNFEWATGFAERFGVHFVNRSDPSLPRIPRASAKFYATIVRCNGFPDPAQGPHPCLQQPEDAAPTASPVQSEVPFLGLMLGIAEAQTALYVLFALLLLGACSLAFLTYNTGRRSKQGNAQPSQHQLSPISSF

Chain of Lysosomal alpha-glucosidase (Rattus norvegicus) (Q6P7A9 whole entry): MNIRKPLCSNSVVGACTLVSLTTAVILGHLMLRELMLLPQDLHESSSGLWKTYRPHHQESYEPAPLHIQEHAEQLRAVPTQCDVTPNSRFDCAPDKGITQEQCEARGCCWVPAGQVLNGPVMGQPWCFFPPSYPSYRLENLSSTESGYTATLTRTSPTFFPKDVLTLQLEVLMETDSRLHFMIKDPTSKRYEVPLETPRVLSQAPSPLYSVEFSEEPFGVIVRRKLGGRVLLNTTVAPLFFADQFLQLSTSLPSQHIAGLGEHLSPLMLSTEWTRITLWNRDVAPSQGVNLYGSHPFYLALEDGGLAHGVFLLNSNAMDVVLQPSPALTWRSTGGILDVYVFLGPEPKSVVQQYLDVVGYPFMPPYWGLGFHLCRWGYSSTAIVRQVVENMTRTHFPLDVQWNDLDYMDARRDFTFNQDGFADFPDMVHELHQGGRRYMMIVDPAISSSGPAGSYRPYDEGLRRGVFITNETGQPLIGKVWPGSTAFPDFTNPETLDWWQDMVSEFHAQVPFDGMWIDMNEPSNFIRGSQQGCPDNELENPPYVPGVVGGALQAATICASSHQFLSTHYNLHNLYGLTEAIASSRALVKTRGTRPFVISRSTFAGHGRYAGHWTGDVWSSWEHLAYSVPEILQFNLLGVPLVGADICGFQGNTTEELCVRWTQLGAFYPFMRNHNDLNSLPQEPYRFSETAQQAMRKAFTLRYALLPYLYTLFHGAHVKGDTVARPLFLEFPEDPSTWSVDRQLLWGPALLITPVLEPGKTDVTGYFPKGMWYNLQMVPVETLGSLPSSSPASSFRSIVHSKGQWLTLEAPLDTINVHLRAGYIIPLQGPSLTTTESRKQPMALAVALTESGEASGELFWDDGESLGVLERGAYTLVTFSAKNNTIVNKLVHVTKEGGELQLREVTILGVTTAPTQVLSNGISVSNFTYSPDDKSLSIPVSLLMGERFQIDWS
Chain of Oligo-1,6-glucosidase IMA1 (Saccharomyces cerevisiae S288c) (P53051 whole entry): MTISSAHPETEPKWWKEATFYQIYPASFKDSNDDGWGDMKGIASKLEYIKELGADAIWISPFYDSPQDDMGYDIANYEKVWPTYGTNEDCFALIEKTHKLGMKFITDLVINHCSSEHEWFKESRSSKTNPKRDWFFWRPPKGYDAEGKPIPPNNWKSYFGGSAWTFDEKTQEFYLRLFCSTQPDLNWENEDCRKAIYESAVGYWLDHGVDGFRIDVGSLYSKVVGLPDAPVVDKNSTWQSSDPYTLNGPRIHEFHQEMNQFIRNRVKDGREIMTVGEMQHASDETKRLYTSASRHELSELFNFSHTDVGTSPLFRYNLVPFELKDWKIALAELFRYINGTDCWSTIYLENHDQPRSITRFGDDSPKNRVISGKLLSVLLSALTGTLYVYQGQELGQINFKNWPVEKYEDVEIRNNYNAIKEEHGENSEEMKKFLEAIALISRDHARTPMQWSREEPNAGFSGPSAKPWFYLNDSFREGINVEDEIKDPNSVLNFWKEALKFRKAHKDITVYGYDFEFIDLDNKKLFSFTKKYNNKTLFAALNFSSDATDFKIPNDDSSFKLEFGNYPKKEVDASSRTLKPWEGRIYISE
Chain of Lysosomal alpha-glucosidase (Q6P7A9 whole entry): as the sequence (Q6P7A9 whole entry) above

Q: With `C[C@H]1N[C@H](CO)[C@@H](O)[C@H](O)[C@H]1O` as the compound, how does the inhibition [1] read?
A: < 50%

Q: What about the IC50 [2] of the same compound?
A: 94 µM

Q: What about the inhibition [3] of the same compound?
A: < 50%

Q: What about the IC50 (Beta-galactosidase) of the same compound?
A: 260 µM

Q: What about the inhibition [4] of the same compound?
A: < 50%

Q: What about the IC50 [5] of the same compound?
A: 8 µM

Q: And the IC50 [6]?
A: 19 µM

Q: Which Activity [7] does the source give for `C[C@@H]1C[C@H](O)[C@@H]2[C@@H](O)[C@H](O)[C@@H](CO)N21` (relative stereo) [HYACINTHACINE B4] here?
A: inactive

Q: And the IC50 [8]?
A: 23 µM

Q: What about the Activity [4] of the same compound?
A: inactive

Q: And the Activity [9]?
A: inactive

Q: What about the Activity (Oryza sativa) of the same compound?
A: inactive

Q: And the IC50 [10]?
A: 89 µM

Q: What about the Activity [11] of the same compound?
A: inactive

Q: What about the Activity [12] of the same compound?
A: inactive

Q: And the Activity (Penicillium decumbens)?
A: inactive

Q: With `C[C@@H]1C[C@@H](O)[C@@H]2[C@H](O)[C@H](O)[C@@H](CO)N21` [HYACINTHACINE B3] as the compound, how does the Activity [7] read?
A: inactive

Q: What about the Activity [4] of the same compound?
A: inactive

Q: What about the Activity [9] of the same compound?
A: inactive

Q: And the Activity (Oryza sativa)?
A: inactive

Q: What about the IC50 [10] of the same compound?
A: 51 µM

Q: And the Activity [11]?
A: inactive

Q: And the IC50 [13]?
A: 18 µM

Q: And the Activity [12]?
A: inactive

Q: And the Activity (Penicillium decumbens)?
A: inactive
